# High-throughput results as filed in PubChem.
# Rows were chosen to be rich in hits. Some 2.5% of all compounds tested hit in one or more screens of this group.
# SENP7 inh = inhibitors of human SENP7 protease. Q9BQF6. recombinant SENP7, Z-RLRGG-aminoluciferin luminescence, 40 min. inhibition, % at 5 µM. 1.5% of 330,000 active;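 active = inhibition above about 50% at the single test dose, limit read from the data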
# Target sequence (Q9BQF6 706-1050 limits assumed): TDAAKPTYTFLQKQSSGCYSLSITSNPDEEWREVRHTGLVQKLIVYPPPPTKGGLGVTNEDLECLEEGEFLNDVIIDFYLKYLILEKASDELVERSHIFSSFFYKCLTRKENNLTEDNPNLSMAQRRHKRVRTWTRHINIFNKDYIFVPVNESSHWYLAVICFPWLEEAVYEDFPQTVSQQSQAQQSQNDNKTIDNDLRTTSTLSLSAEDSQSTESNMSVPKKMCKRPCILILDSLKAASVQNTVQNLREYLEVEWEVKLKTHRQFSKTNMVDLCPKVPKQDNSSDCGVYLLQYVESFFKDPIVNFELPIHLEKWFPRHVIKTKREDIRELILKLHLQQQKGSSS
# SENP8 block-1 = blocks the human protease SENP8 | inhibition, % at 10 µM | 1.2% of 330,000 active | purified SENP8, Z-RLRGG-aminoluciferin cleavage, luminescence | AID 2540 | Q96LD8; in the data active = inhibition above about 50%
# SENP6 block = blocks the human protease SENP6 | Q9GZR1 | Recombinant SENP6 catalytic domain, aminoluciferin luminescence | inhibition, % at 10 µM | 1.8% of 330,000 active;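 active = inhibition above about 50% at the single tested dose, limit read from the data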
# SENP1 FRET inh = blocks the human SENP1 SUMO protease catalytic domain | Q9P0U3 | recombinant SENP1 catalytic domain, CyPet-SUMO1-YPet FRET cleavage | inhibition, % at 10 µM | 0.21% of 360,000 active | AID 624204;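 active = inhibition at least 30% at 10 µM, raw YFP signal under a set limit, fluorescence ratio 0.5 to 1.5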
# Target sequence (Q9P0U3 419-644 limits assumed): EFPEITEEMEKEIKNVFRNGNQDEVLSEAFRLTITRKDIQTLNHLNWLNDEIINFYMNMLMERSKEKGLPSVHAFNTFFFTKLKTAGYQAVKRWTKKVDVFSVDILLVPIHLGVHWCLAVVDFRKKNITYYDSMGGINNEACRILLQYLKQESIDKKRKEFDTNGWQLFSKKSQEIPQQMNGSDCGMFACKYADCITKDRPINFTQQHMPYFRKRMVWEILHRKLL
#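 Test system: human SENP1 catalytic domain; medium: Tris pH 8 buffer plus EDTA, NaCl, BME, BSA, NP40, catalase; incubation: 50 min reaction at room temperature; technique: FRET, CFP and YFP emission; controls: no-enzyme low control and enzyme-plus-DMSO high control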
# SENP8 block-2 = blocks human SENP8 cleavage of Nedd8 substrate; Q96LD8; inhibition, % at 20 µM; 0.64% of 360,000 active; recombinant SENP8, Nedd8 substrate fluorescence; in the data active = inhibition mostly above about 40%, no sharp cut-off; inactive = mostly below about 27%
# SENP8 conf = confirmation of human SENP8 protease inhibitors; shares compounds with SENP8 block-2; purified SENP8, Nedd8-AMC/pro-Nedd8 cleavage fluorescence, 30 min; inhibition, % at 25 µM; 15% of 1,400 active; AID 624319; in the data active = inhibition mostly above about 39%, no sharp cut-off; inactive = mostly below about 34%
# Numbers stand for hits; - = inactive; . = not tested or not shown.
SMILES,SENP7 inh,SENP8 block-1,SENP6 block,SENP1 FRET inh,SENP8 block-2,SENP8 conf
COCCNC(=O)/C(C#N)=C/c1cccs1,-,-,-,-,-,.
CCN(CC(=O)NC(C)(C)C)Cc1nc2c(Br)cc(Br)cc2c(=O)[nH]1,-,-,-,-,41,-
CSc1ccc(/C=C/C(=O)c2ccc(NC(=O)C(C)C)cc2)cc1,-,-,-,-,-,.
COCOc1ccc(C2CC(=O)c3c(OCOC)cc(OCOC)cc3O2)cc1 (stereo not given),-,-,-,-,54,-
O=C(NCc1cccs1)C1CCCN1C(=O)Nc1ccc(F)cc1 (stereo not given),-,-,-,-,41,-
Cc1nc(SCC(=O)O)c2oc3ccccc3c2n1,-,-,-,-,46.9,-
Nc1ccc(Cc2ccc(N)c(O)c2)cc1O,.,.,.,-,48,-
Cc1ccc(Nc2nc(N)c([N+](=O)[O-])c(NCCO)n2)cc1C,-,-,-,-,48,-
COc1ccc2c(c1)CCC/C2=N/OC(=O)c1ccccc1OC,-,-,-,-,-,.
Cc1noc(C)c1NC(=O)N(C)C[C@H]1Oc2ccc(NC(=O)Nc3ccccc3)cc2C(=O)N([C@H](C)CO)C[C@@H]1C,-,-,-,-,-,.
COC(=O)Cc1c(C)nc2nc(-c3ccc(C)cc3)[nH]n2c1=O,-,-,-,-,45.5,-
Cn1c(=O)c(Nc2ccc(O)cc2)c2c3c(cccc31)C(=O)c1ccccc1-2,-,-,-,-,45,-
O=C(O)C=C(Br)Br,-,-,-,-,46,-
CN(C)CCCNC(=O)C[C@H]1C[C@H](C(=O)N2CCOCC2)[C@@]2(C)c3[nH]c4cc(-c5ccco5)ccc4c3CCN2C1=O,-,.,.,-,-,.
COc1ccc(/C(N)=N/OC(=O)CCC2CCCC2)cc1OC,-,-,-,-,-,.
Cc1ccc(C=Nc2ccc(N(C)C)cc2)o1,-,-,-,-,45,-
COC(=O)CSc1nnc(CNS(=O)(=O)c2ccc(C)cc2)n1C,-,-,-,-,42.1,-
Cc1ccc(C(=O)c2coc3cc([N+](=O)[O-])c(O)c([N+](=O)[O-])c23)cc1,-,-,-,-,47,-
CC(C)N(Cc1cnn(C)c1)Cc1nc(Cc2ccccc2Cl)no1,-,-,-,-,47,-
CN1CCN(CC(=O)n2c3c(c4ccccc42)CCCC3)CC1,-,-,-,-,44,-
CC(C)OC(=O)CSc1nnc(-c2ccccn2)n1-c1ccccc1,-,-,-,-,45.0,-
Cc1cc(NS(=O)(=O)c2ccc(NC(=O)C(C(C)C)N3C(=O)c4ccccc4C3=O)cc2)nc(C)n1 (stereo not given),-,-,-,-,-,.
COc1ccccc1N1CCN(S(=O)(=O)c2cc(Br)cnc2N)CC1,-,-,-,-,-,.
C/C(=N\Nc1ccc(C)c(Cl)c1)c1cccnc1,-,-,-,-,-,.
C=CCOc1ccc(Br)cc1/C=C1\NC(=S)N(C(C)=O)C1=O,-,-,-,-,-,.
SMILES,SENP7 inh,SENP8 block-1,SENP6 block,SENP1 FRET inh,SENP8 block-2,SENP8 conf
O=C(COc1ccc(Br)cc1CO)Nc1ccc(F)cc1,-,-,-,-,40.7,-
CCOC(=O)c1ccc(N2C(=O)CC(C(=O)OC)=C2C)cc1,-,-,-,-,-,.
NC(=O)C1CCN(C2=C(NS(=O)(=O)c3ccccc3)C(=O)c3ccccc3C2=O)CC1,-,-,-,-,-,.
COc1cc(N)c(C(=O)c2nccc3cc(OC)c(OC)cc23)cc1OC,-,-,-,-,-,.
Clc1nssc1=Nc1ccc(Br)cc1,.,.,.,-,44,-
CCCC#CCN1CCN(C23CC4CC(CC(C4)C2)C3)CC1,-,-,-,-,-,.
COc1ccccc1C(=O)Nc1nnc(-c2ccccc2)s1,-,-,-,-,-,.
CC(C)C1C(=O)N(Cc2cn(Cc3ccco3)nn2)CCS(=O)(=O)N1Cc1ccc(-c2ccc(F)cc2)cc1 (stereo not given),.,.,.,-,-,.
COc1ccc(-c2nnc(SC)nc2-c2ccc(OC)c([N+](=O)[O-])c2)cc1[N+](=O)[O-],-,-,-,-,49.3,-
O=C1NC[C@H](CCCCN2CCN(CC3CCCCC3)C(=O)C2=O)N(CCc2ccccc2)C1=O,.,.,.,-,-,.
COc1cc(SC#N)ccc1N=Cc1c(C)[nH]n(-c2ccc(Cl)cc2)c1=O,-,-,-,-,61,-
CCN(CC)c1ccc(C=Nc2ccc(N(C)C)cc2)c(O)c1,-,-,-,-,52.5,-
Cc1cccc(N/N=C(\C#N)S(=O)(=O)C(C)(C)C)c1,.,.,.,-,-,.
Cc1ccccc1NC(=O)CCC(=O)OCCCC(F)(F)C(F)(F)F,-,-,-,-,-,.
Cc1ccc2c(c1)c(/C=C/c1cc[n+](C)cc1)c(C)n2C,-,-,-,-,44.5,-
CO/N=C(/c1nonc1N)N1CCN(c2ccc([N+](=O)[O-])cc2)CC1,-,-,-,-,41,-
CCCn1c(=C(C#N)C#N)s/c(=C2\C=Cc3ccccc3N2CC)c1=O,.,.,.,-,52,-
CC(=O)n1c2ccccc2c2nc3ccccc3nc21,-,-,-,-,-,.
COC(=O)CSc1nnc(CNc2ccc(OC)cc2)n1C,-,-,-,-,69.2,-
Cc1csc(NC(=O)c2ccc(C(=O)Nc3nc(C)cs3)cc2)n1,-,-,-,.,.,.
CCOC(=O)c1sc(=S)n(-c2cc(OC)ccc2OC)c1N,-,-,-,-,40,-
CC(O)/C=C/C1OC(=O)CC1Nc1ccc(C=O)cc1 (stereo not given),-,-,-,-,52,-
Cc1ccc(NC(=S)N(CCN2CCOCC2)Cc2cc3cc4c(cc3[nH]c2=O)OCO4)cc1,-,-,-,-,-,.
COc1ccc(OC)c(S(=O)(=O)Nc2cccc3c(O)cccc23)c1,-,-,-,-,47.5,-
CCc1ccc(S(=O)(=O)NCc2ccc(C(=O)NCCN(Cc3ccccc3)C(C)C)cc2)cc1,.,.,.,-,-,.
Cc1c(N=C2N=C(NC(=O)NC(C)(C)C)c3ccccc32)c(=O)n(-c2ccccc2)n1C,-,-,-,-,-,.
CCN(CC)c1ccc(C=Nc2ccc(C)cc2)c(O)c1,-,-,-,-,-,.
Cc1ccc(S(=O)(=O)N2CCC(C(=O)N/N=C/c3ccncc3)CC2)cc1,-,-,-,-,-,.
